High-throughput results: PubChem BioAssay, several laboratories
Only some compounds are listed: those with a hit (about 2% of all), similar ones and a draw of the others.
PKD1 inh: inhibitors of human PKD1 kinase, biochemical, fluorescence polarization | inhibition, % (no concentration beside the values) | PKD1 kinase fluorescence polarization assay | 0.056% of 200,000 active
Target sequence (Q15139 whole entry, looked up): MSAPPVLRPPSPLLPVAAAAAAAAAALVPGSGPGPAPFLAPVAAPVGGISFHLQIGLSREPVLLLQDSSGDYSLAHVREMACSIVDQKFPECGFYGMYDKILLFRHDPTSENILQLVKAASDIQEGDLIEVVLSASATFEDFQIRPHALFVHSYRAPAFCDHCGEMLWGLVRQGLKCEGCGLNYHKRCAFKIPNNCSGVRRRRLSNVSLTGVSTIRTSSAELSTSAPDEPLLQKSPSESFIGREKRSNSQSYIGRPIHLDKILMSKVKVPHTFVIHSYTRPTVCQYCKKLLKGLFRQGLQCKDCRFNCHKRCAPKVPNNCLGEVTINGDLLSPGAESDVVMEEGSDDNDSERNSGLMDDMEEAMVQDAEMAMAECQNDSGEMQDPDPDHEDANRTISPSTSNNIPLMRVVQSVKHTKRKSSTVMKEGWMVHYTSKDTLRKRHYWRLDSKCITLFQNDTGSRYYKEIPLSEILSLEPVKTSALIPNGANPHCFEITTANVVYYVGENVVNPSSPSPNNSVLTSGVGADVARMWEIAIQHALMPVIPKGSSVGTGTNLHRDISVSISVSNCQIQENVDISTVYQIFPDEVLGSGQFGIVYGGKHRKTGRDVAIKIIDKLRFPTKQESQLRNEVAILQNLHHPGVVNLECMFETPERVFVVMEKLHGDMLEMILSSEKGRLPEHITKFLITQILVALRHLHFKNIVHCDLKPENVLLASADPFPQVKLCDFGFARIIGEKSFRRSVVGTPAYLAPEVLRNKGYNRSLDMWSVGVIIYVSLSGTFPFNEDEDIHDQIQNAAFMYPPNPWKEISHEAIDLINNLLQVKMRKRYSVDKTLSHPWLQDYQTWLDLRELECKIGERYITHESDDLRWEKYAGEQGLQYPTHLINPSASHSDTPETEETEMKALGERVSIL
EBV gp42 inh: Epstein-Barr virus gp42 inhibitors, primary screen, biochemical, uHTS, fluorescence polarization; Glycoprotein 42 (Epstein-Barr virus (strain AG876)), Q1HVG2; Fluorescence polarization binding assay, mP read-out; inhibition, % (tested at 21.74 µM); 0.42% of 220,000 active; AID 1085, 2008
Runt-SMMHC FRET: inhibitors of RUNX1 Runt–CBFb-SMMHC binding, primary screen, biochemical, FRET, Cerulean-Runt, Venus-CBFb-SMMHC, uHTS; Runt-related transcription factor 1 (Homo sapiens) + Core-binding factor subunit beta …; Cerulean-Runt/Venus-CBFb-SMMHC FRET ratio 530/480, 1 h; inhibition, % at 20 µM; 0.74% of 220,000 active; AID 1434, 2008;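 active = mean inhibition across duplicate retests at 20 µM reaching about 50%, limit read from the data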;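 note: 0% = DMSO wells and 100% = wells with excess untagged CBFb-SMMHC; inhibitors lower the FRET ratio by blocking Runt binding to CBFb-SMMHC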
MEX-5 binding: MEX-5 zinc finger RNA-binding disruptors – biochemical, C. elegans, fluorescence polarization, MLPCN library, primary screen. MEX-5/FITC-TCR2 RNA binding; active compounds read low. activity score (negative = inhibition of binding), % at 10 µM. 0.38% of 300,000 active. AID 1832, 2009;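 active = inhibition past about -25% in most replicates, and total fluorescence under double the plate's negative control median, limit read from the data; inconclusive = replicates evenly split on the limit, or fluorescence at least double controls; inactive = too little inhibition in most replicates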;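 note: 0% = DMSO and -100% = 5 µM competing unlabeled TCR2 RNA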
Runt-CBFb FRET: inhibitors of RUNX1 Runt–CBFb binding, primary screen, biochemical, FRET, Cerulean-Runt, Venus-CBFb, uHTS | Runt-related transcription factor 1 (Homo sapiens) + Core-binding factor subunit beta … | Cerulean-Runt/Venus-CBFb FRET ratio 530/480, 1 h | inhibition, % at 20 µM | 0.46% of 220,000 active | AID 1496, 2009;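 active = inhibition over about 50% at 20 µM in the single-dose screen, limit read from the data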;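 note: 0% = DMSO wells and 100% = excess unlabeled CBFb competitor control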
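Doses: 20 µM compound in 1% DMSO | Material: Cerulean-labeled Runt domain protein | Amount: Each fluorescent fusion protein 100 nM | Schedule: Two 1 h room-temperature incubations shielded from light | Measured by: FRET fluorescence | Evaluation: Loss of energy transfer signal | Controls: Unlabeled CBFb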
RanGTP-Imp inh: inhibitors of RanGTP-importin-beta interaction, primary screen, biochemical, FRET, CFP-Ran, YFP-importin-beta, homogeneous; Ran GTPase (GTP-bound) - importin-beta complex; cell-free CFP-Ran/YFP-importin-beta FRET ratio; inhibition, % (no concentration beside the values); 1.1% of 300,000 active;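 active = more than half of the replicate wells show a fall in the fluorescence ratio signal beyond about 16%, limit read from the data, passing the limit was not always enough; inconclusive = exactly half of the replicate wells pass the set limit; inactive = fewer than half of replicates pass the limit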;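 note: 0% = DMSO wells and 100% = Ran loaded with GDP instead of GTP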
An asterisk follows results filed as active; i = inactive; ? = inconclusive; / = no result given. Cut-off read from the data, not from the text of the source, unless noted: active = inhibition above about 50%; inactive = the rest.

SMILES	PKD1 inh	EBV gp42 inh	Runt-SMMHC FRET	MEX-5 binding	Runt-CBFb FRET	RanGTP-Imp inh
CCn1cc(C=C2C(=O)NC(=O)NC2=O)c2ccccc21	/	/	/	-46*	/	3
CCOC(=O)[C@@]1(C#N)[C@@H]2C=CC(C(N)=O)=CN2[C@@H](C(N)=O)[C@@H]1c1cccc(Cl)c1	-3	6	-6	-10	-1	-2
O=c1[nH]c(=O)n(Cc2ccccc2Cl)c(O)c1/C=C1/C=CC=N1	-2	58*	-68	-10	-22	2
O=c1[nH]c(=O)n(C2CCCCC2)c(O)c1/C=C/C=Nc1ccccc1	/	-59	81*	?	-3	61*
COc1ccc(-n2c(O)c(/C=C/C=Nc3ccccc3)c(=O)[nH]c2=O)cc1	-26	-348	51*	?	15	20*
Cc1ccc(N2C(=O)NC(=O)/C(=C\c3ccc(N4CCOCC4)cc3)C2=O)cc1	-10	-11	-26	-2	-5	-1
C[C@]12C=CC(=O)C=C1CC[C@@H]1C2CC[C@]2(C)OC(=O)CCC12 (stereo partly drawn)	/	/	/	3	/	-3
CCCc1cc(=O)oc2cc(OCC(=O)N3CCC(C(=O)O)(c4ccccc4)CC3)ccc12	/	/	/	-2	/	4
C=CCn1c(O)c(/C=C/C=Nc2ccccc2)c(=O)[nH]c1=O	-5	-218	77*	-26*	39	29*
CNS(=O)(=O)c1ccc(N=Cc2c(O)n(-c3ccc(C)cc3)c(=O)[nH]c2=O)cc1	/	-13	-1	2	-1	1
CCn1c(O)c(C=Nc2ccc(N3CCOCC3)cc2)c(=O)n(CC)c1=S	-3	177*	i	?	-132	6
O=c1nc(/C=C/c2ccc(Cl)cc2Cl)cc(C(F)(F)F)[nH]1	/	/	/	1	/	-3
Cc1cc(=O)oc2cc3c(cc12)CCCN3	/	/	/	-2	/	84*
NS(=O)(=O)c1ccc(N=Cc2c(O)n(-c3ccccc3)c(=O)[nH]c2=O)cc1	-7	-23	-8	3	0	8
Cc1ccc(/C=C2/Sc3ccc(C(=O)N4CCC5(CC4)OCCO5)cc3NC2=O)cc1	/	/	/	-29*	/	-4
Oc1c(Cl)c(Cl)c(Cl)c(Cl)c1Cl	/	/	/	-2	/	0
O=[N+]([O-])c1ccc2nc(N3CCNCC3)ccc2c1	/	/	/	2	/	4
CC(=Nc1ccc(F)cc1)c1c(O)n(C)c(=O)[nH]c1=O	/	/	/	1	/	1
CCCCCn1c(N)c(C(=O)NCc2cccs2)c2nc3ccccc3nc21	1	2	19	0	3	56*
Cc1ccc(N2C(=O)NC(=O)C3(Cc4ccccc4N4CCCC43)C2=O)cc1 (stereo not drawn)	2	-18	-4	-3	2	20*
CC1(C)C(C(=O)N2CCN(C(=O)c3ccccc3)CC2)C1(C)C	/	/	/	-3	/	-1
CCc1c(-c2ccccc2)nc2ccccc2c1C(=O)N1CCC2(CC1)OCCO2	/	/	/	0	/	3
Cc1cccc(-n2c(C)nc3ccc(Cl)cc3c2=O)c1	/	/	/	0	/	2
